In the library only some 1.9% were active in any assay of this set; here they are far more common.
Arr AP2 block – inhibitors of human beta-arrestin and AP2 interaction; FITC-arrestin peptide / GST-AP2 beads, flow cytometry; AP2 beta2 appendage carries R879A mutation; inhibition, % at 10 µM; actives 0.31% (n = 340,000); AID 504490;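 active = inhibition above a set limit, near 3 SD of compounds lacking own fluorescence, cut at about 54% in these data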;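 also: plate controls were DMSO wells for no effect and 5 µM unlabelled arrestin peptide for full effect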
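Test system: GST-tagged AP2 beta2-adaptin appendage (R879A) on 4 µm glutathione beads; also added: fluorescein-tagged arrestin peptide at 50 nM final; timing: 12 min plus 1 h, RT; signal: flow cytometry, FL1 (488/535 nm); read-out: percent drop in bead-associated FITC signal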
proCasp7 act – activates human procaspase-7, counter-screen for procaspase-3 activators. recombinant procaspase-7, Ac-DEVD-pNA absorbance 405 nm; D23A/D198A/D206A triple mutant, cannot self-cleave; scale: DMSO 0, 5 µM enzyme 100. activation, % at 8.5 µM. actives 0.093% (n = 330,000);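 active = percent activation above the screen-wide mean plus 3 SD, cut at about 25% in these data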
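Assay system: Uncleavable procaspase-7 mutant enzyme | Input: 2 µM procaspase-7 mutant as dispensed | Timing: 1 h compound preincubation, 2 h substrate cleavage, 25 °C | Repeats: One well per compound | Control set: DMSO wells as 0%, DMSO with 5 µM added PC-7 as 100% | Technique: Epi-absorbance of released pNA at 405 nm, two timepoints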
sPLA2-III inh – Blocks human group III sPLA2 activity | Q9NZ20 | QFRET BODIPY PC-A2 liposome hydrolysis, fluorescence | inhibition, % at 12.2 µM | actives 0.56% (n = 370,000) | AID 743126;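 active = inhibition above mean plus 3 SD of compounds lying within the high and low control bounds, cut at about 19% in these data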;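 also: 0% = median of test compound wells and 100% = no enzyme DMSO wells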
Target sequence (Q9NZ20 whole entry, looked up): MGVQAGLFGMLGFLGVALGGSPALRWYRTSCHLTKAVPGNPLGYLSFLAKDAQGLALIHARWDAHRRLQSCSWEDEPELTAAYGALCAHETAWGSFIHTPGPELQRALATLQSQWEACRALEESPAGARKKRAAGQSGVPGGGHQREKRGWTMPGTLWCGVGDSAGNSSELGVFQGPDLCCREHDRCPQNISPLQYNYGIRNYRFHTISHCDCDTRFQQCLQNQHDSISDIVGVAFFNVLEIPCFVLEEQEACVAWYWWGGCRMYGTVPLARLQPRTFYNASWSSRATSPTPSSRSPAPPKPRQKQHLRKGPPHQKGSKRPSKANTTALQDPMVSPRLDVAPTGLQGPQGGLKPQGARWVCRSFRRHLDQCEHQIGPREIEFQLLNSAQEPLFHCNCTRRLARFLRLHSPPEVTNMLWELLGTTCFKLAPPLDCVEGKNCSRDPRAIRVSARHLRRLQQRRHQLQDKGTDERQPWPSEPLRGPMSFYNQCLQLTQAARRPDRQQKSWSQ
PLC-beta3 inh – blocks human PLC-beta3 enzyme activity | Purified PLC-beta3, fluorogenic substrate, fluorescence | AID 720704 | actives 0.18% (n = 370,000) | inhibition, % at 12.2 µM; in the data active = inhibition above about 11%;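 also: 0% = median of compound wells on plate and 100% = full blocker control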
PLCg1 inh – PLC-gamma1 (human) inhibition, primary screen. P19174. purified PLC-gamma1, fluorogenic substrate, fluorescence. inhibition, % at 12.2 µM. actives 0.84% (n = 370,000). AID 720700; in the data active = inhibition above about 9.5%
procasp3 activ – activators of human procaspase-3 | AID 463141 | activation, % at 8.5 µM | recombinant procaspase-3 D3A, Ac-DEVD-pNA absorbance 405 nm | P42574 | actives 0.11% (n = 330,000);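 active = activation above the mean of all tested compounds plus 3 SD, cut at about 21% in these data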;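 also: 0% = DMSO alone and 100% = DMSO wells spiked with extra 5 µM PC-3 D3A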
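Test system: Procaspase-3 D3A mutant; medium: Zinc-free HEPES/NaCl buffer with 0.01% Triton X-100 at pH 7.4; reagent: DEVD-pNA substrate; doses: one concentration, 8.5 µM nominal, 0.8% DMSO; times: 1 h preincubation plus 2 h reaction at 25 °C; signal: Epi-absorbance at 405 nm of released p-nitroaniline, 0 and 120 min; replicates: singlicate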
proCasp7 act trip – counter-screen for procaspase-3 activators: activators of human procaspase-7; shares compounds with procasp3 activ; recombinant procaspase-7, Ac-DEVD-pNA absorbance; asp23/198/206-to-Ala mutant, cannot self-cleave; activation, % at 8.5 µM; 210 tested, under 10 active; AID 488941;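 active = mean activation above a set limit taken from an earlier procaspase-7 screen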;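 also: 0% = DMSO wells and 100% = DMSO plus 5 µM procaspase-7 enzyme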
procasp3 conf – procaspase-3 (human) activation, confirmed | shares compounds with procasp3 activ | recombinant PC-3 D3A, Ac-DEVD-pNA absorbance 405 nm; 100% is higher-enzyme control | activation, % at 8.5 µM | actives 10% (n = 210) | AID 488954;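 active = mean activation above a set limit carried over from the earlier primary screen, cut at about 22% in these data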
* hit, by the source's call; i = inactive; / = not tested or not shown.

SMILES | Arr AP2 block | proCasp7 act | sPLA2-III inh | PLC-beta3 inh | PLCg1 inh | procasp3 activ | proCasp7 act trip | procasp3 conf
COc1ccc(C2NC(=O)NC(C)=C2C(=O)OC2CCCCC2)cc1OC (stereo not drawn) | 1 | 18 | -6 | -3 | 2 | 1 | / | /
O=C(NCC(c1ccco1)N1CCCC1)c1cc2cc(Cl)ccc2o1 (stereo not drawn) | 16 | 1 | -3 | -9 | 0 | 2 | / | /
CCC(C)[C@H](NC(=O)C1COC(O)([C@H](Cc2ccccc2)NC(=O)[C@@H](NC(=O)OCc2ccccc2)C(C)C)CN1C)C(=O)N[C@H](C(=O)OC)C(C)C (stereo partly drawn) | / | / | -2 | -1 | -4 | / | / | /
O=C(N1CCC(n2nc(-c3ccccc3)oc2=O)CC1)C1(c2ccccc2)CCCC1 | / | / | 4 | 3 | -1 | / | / | /
CCn1c(NCc2cccc(OC)c2OC)nc2ccccc21 | -2 | 17 | -3 | 1 | 2 | 22* | 4 | 2
N=c1c(S(=O)(=O)c2ccccc2)cc2c(=O)n3ccccc3nc2n1C1CCCC1 | 17 | -17 | 5 | -34 | -22 | 30* | -22 | -14
Cc1cccc(NS(=O)(=O)c2cccc(C(=O)NCC(c3ccco3)N3CCCCC3)c2)c1 (stereo not drawn) | 8 | 4 | -31 | 1 | 2 | -13 | / | /
Cc1c(CCC(=O)O)c(=O)oc2cc(O)ccc12 | 17 | 21 | 8 | i | i | 24* | -21 | -12
COc1ccc(OC(F)(F)F)cc1CC1(C)C(=O)Nc2ccc(S(=O)(=O)NC3CCCCC3)cc21 (stereo not drawn) | / | / | -20 | 7 | 0 | / | / | /
COC(=O)C1CN(C2CCCC2)CCS(=O)(=O)N1Cc1cn(Cc2ccc(OC)cc2)nn1 (stereo not drawn) | / | / | -1 | 3 | 2 | / | / | /
O=C(CC1SCCNC1=O)Nc1cccc(C(F)(F)F)c1 (stereo not drawn) | 2 | 6 | -1 | 0 | -1 | 67* | 1 | 4
Cc1ccccc1C(=O)N1CCC(C(=O)Nc2nc3ccc(F)cc3s2)CC1 | 0 | 3 | -26 | -4 | 3 | 23* | 3 | 7
COc1ccc(OC)c(/C=C/C(=O)OCC(=O)Nc2cccc(Oc3ccccc3)c2)c1 | 17 | 17 | -27 | i | -452 | 23* | -22 | -14
COc1ccc2cc(S(=O)(=O)NCCCN3CCOCC3)ccc2c1 | 14 | -4 | -6 | 2 | 3 | 22* | 2 | 6
COc1ccc(-c2cc3ccc(O)cc3oc2=O)cc1 | 11 | 18 | -24 | i | i | 22* | -20 | -15
C=CCn1c(=NC(=O)c2cc(-c3cccs3)nc3ccccc23)sc2cc(S(N)(=O)=O)ccc21 | 6 | 14 | 6 | i | i | 78* | 15 | 20
Cc1cccn2c(=O)c3cc(C(=O)NCCc4ccccc4)sc3nc12 | 37 | 5 | 5 | -228 | -140 | 31* | -19 | -14
CC(=O)c1c(C)[nH]c(C(=O)OCC(=O)N2c3ccccc3NC(=O)C2(C)C)c1C | -4 | 24 | -2 | 3 | -1 | 30* | 1 | 5
Cc1ccc(-c2cn(S(=O)(=O)c3cccc4nsnc34)nc2N)cc1 | 5 | -2 | -14 | 4 | 5 | 23* | 2 | 1
Cc1ccc(NC(=O)CN2CCC(C(=O)c3ccc(F)cc3)CC2)cc1 | -6 | 8 | -1 | 1 | 0 | 38* | 2 | 5
COc1cc(C(=O)OCC(=O)N2CCCC2=O)cc(OC)c1C | 41 | -7 | 3 | -9 | -4 | 1 | / | /
CC(NC(=O)/C(C#N)=C/c1ccc([N+](=O)[O-])o1)c1ccccc1 (stereo not drawn) | 25 | -20 | -10 | -67 | -43 | -11 | / | /
COc1ccc(N2CC(C(=O)N/N=C/c3ccc([N+](=O)[O-])cc3)CC2=O)cc1 (stereo not drawn) | 12 | 0 | -3 | 3 | 2 | 4 | / | /
